Experimental data: the EternaBench riboswitch data

System: MS2 coat protein
Assay: apparent Kd, MS2 coat protein; higher = weaker binding; RNA-MaP array
In short: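 Designed RNAs were transcribed on an Illumina sequencing chip from sequenced DNA templates. They were incubated at room temperature with fluorescently labeled MS2 coat protein at 1.5 nM to 3 μM, for 0.8–1.5 h at the lowest to 10–20 min at the highest concentrations, in Tris-HCl pH 7.5 buffer with KCl, MgCl2, BSA, DTT, tRNA and Tween20, with or without input ligand. Apparent Kd is the median of per-cluster binding-curve fits. Designs measured on fewer than 10 clusters were excluded.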

[1] = designed as: OFF switch for flavin mononucleotide, no ligand
[2] = ligand present: flavin mononucleotide, designed as: OFF switch for flavin mononucleotide
[3] = designed as: ON switch for theophylline, no ligand
[4] = ligand present: theophylline, designed as: ON switch for theophylline
[5] = designed as: ON switch for tryptophan, no ligand
[6] = ligand present: tryptophan, designed as: ON switch for tryptophan
[7] = designed as: ON switch for flavin mononucleotide, no ligand
[8] = ligand present: flavin mononucleotide, designed as: ON switch for flavin mononucleotide
[9] = designed as: OFF switch for tryptophan, no ligand
[10] = ligand present: tryptophan, designed as: OFF switch for tryptophan

Sequence	apparent Kd [1] [nM]	apparent Kd [2] [nM]	apparent Kd [7] [nM]	apparent Kd [8] [nM]	also measured
CCAGCUAAAGGAUAUACUGCCGGUGUUAUGUAAUAAUUGCAACAUGAGGAUCACCCAUGUAGAAGGUAAGUGAA	11	9.45			
CCUCAGCAAUUGGAUACCAGUACAUCGUAAGACAUGAGGAUCACCCAUGUGGGCUUGACAUACCCUUGGCAGCCAUCCUUGAUCC					apparent Kd [3]: 234 nM; apparent Kd [4]: 252 nM
CACGCCAUAGGAUAUACAUGAGGAUCACCCAUGUGGUGGUAGCAGCCAUAACGGUACAGUAGAAGGAUGUGCGA	274	171			
UCCGUUGUAGGAUAUACAUGAGGAUCACCCAUGUAAUGUGGGCAAUUAUAAACUUACUGUAGAAGGACAGAGUG	493	555			
ACCCUGUGAGGAUAUUAUUAGCUCGGCCAUAAUAAGGAUAGUAAGAAGGCACAUGAGGAUCACCCAUGUAUCCU	21.8	19.2			
UCGCUAUUGUCGGCCGCCACUACUGCAGGGAAACAAAUAUAACCACAUGAGGAUCACCCAUGUCUUAGGACCGGGACACCCAUCU					apparent Kd [5]: 98.3 nM; apparent Kd [6]: 80.7 nM
UUAUGUCGGUAGGAUAUUAGACGUGGUUAUACGUAAGAAGGACCAACAUGAGGAUCACCCAUGUGAGAUAGUUC	14.4	24.7			
AUUCCACAUGAGGAUCACCCAUGUUCUGCUCUGCAUGGAAACAGAAGGAUUCGCGUCAGGUCGAAAUAGGAUAUGUUGUCAAAG	33.6	28.5			
AAGCUUCAACUUCAUUCACAUGAGGAUCACCCAUGUGAUCCGAGAAGGUUUCACUAGAAUUCUGAAAAGGAUAUCGAUCACAAU	16.2	19.7			
UUACCAGCAGGAUAUUCAUCUGUUAACAUGAGGAUCACCCAUGUCUCGUGAUCGAACUAGGAAGAAGGGCUUAUAC	74.4	77.3			
UGGUGGAAGACAUGAGGAUCACCCAUGUUCGUAGAUGCCGAGCAGGAUAUUAGAUCAUAAACCAGUAAGAAGGGCUGAGUGUCU			31.8	26.1	
AAAAUAGCAGGAUAUACAUGAGGAUCACCCAUGUCAAGACAGCACGGUGCAAGGUAGGGUAGAAGGGCUAAUUG	22.8	30.1			
CAGAGUUCCUAAGGAUAUUGCUGGUCCGCAGUUCAAGAAGGUAGGUAUAAAAUGCUUAAACAUGAGGAUCACCCAUGUCAAGCC			6.75	6.08	
AAACAGAGCAGAGGAUAUAUGAUAUGCCGAACAUGAGGAUCACCCAUGUCUUCGCGUAGCGCCCCAUAGAAGGCUGAUAGCAAC			16.6	14	
UUCUGUUCCAAGAAGGUCAAAAUUGAUGCCUCUGAAGGAUAUUGGACAGCCAAGGUCUGUGACAUGAGGAUCACCCAUGUUCAG			6.72	6.14	
UCGGCUUCCCAAGGAUAUGAGGUGCUUAUCGACAUGAGGAUCACCCAUGUAAAACUAGCUGCCAUUCAGAAGGUGGACACGCGC			17	7.78	
GGAUACAGGAUAGGAUAUUCUGGGCCUUACAUGAGGAUCACCCAUGUGGAUUUUAUAUAUAGCCGGAAGAAGGAUCAACAGGUG	11.8	9.21			
UCGCCAUUGACGGCCGCCACUCAAUGGUCUUCUCUGAACAUAAUUAACAUGAGGAUCACCCAUGUGAGGACCGGGUCGGUUAGAC					apparent Kd [9]: 19.5 nM; apparent Kd [10]: 32.3 nM
AUAAAAGACAUGAGGAUCACCCAUGUAGCUCCUCGGUCUUCGAGAAGGUUCUUGCCCAGAGCGUGAAAGGAUAUCGCAUAUAUC	353	448			
AUCAUCAGUUCGGCCGCCACUGUUUGGCACAGUUGUAUCGUACAUGAGGAUCACCCAUGUCACCACAGGACCGGGAACGCCGUCG					apparent Kd [9]: 16.1 nM; apparent Kd [10]: 17.3 nM
CUGUACAUGAGGAUCACCCAUGUUAGACCAGCUUAAAAUAUAAGAAGGUUGAGGGCUUGACCAACAAAGGAUAUUAUGUGACCA			27.7	18.1	
CACGCGGAGUUAGGAUAUAACGAUUGUCAGCCGUUAGAAGGAACCCAUCGCAAAUCUACGUCUAACAUGAGGAUCACCCAUGUU			6.85	5.7	
AAAGCAGUAGGAUAUACAGUCAUCCGACAGAUAGCGUAAAGACAUGAGGAUCACCCAUGUAGAAGGACUGUAAA	6.35	6.28			
AGCGACAUGAGGAUCACCCAUGUACAUUCCCGAGGACCGGUACGGCCGCCACUCGAUGGAAGUGGUAGCAGCUUGGAUGGGCCUA					apparent Kd [5]: 15.7 nM; apparent Kd [6]: 26.7 nM
ACCAUGUGACAGGAUAUGUUUCUCUCAAUAAACACAGAAGGGUCUACAUGAGGAUCACCCAUGUGUAUUCUACC	72.6	64.3			
AUUAACAUGAGGAUCACCCAUGUUCUCACACGAGGACCGGUACGGCCGCCACUCGGUUUGGUAUUGGUCACUAGGCAGUUAGGAG					apparent Kd [5]: 15.9 nM; apparent Kd [6]: 17.6 nM
AUACGGCGGUAAAAUCAGAGAGUAAAAGAUACCAGCAAUAAUAAAUGCCCUUGGCAGCUUCUGACAUGAGGAUCACCCAUGUAAA					apparent Kd (designed as: OFF switch for theophylline, no ligand): 15.3 nM; apparent Kd (ligand present: theophylline, designed as: OFF switch for theophylline): 29.1 nM

Sequence	apparent Kd [1] [nM]	apparent Kd [2] [nM]	apparent Kd [7] [nM]	apparent Kd [8] [nM]	also measured
UAGACAAAACAGAAGGAAUGAAGUAGAACAACAAUAGGAUAUGUAUAAAAGUAUACAUGAGGAUCACCCAUGUUACCAACAUGA			11.3	9.34	
CCGACCCAAGGAUAUACAUGAGGAUCACCCAUGUAUAAAAUAUACCAAGGUAAAAUAUGUAGAAGGAGGAUAUG	6.54	6.17			
ACCAUCACAUGAGGAUCACCCAUGUAAAUAACUACAUAGACGGAGGAUAUCACAAUAACAGCGAAAGAGAAGGCCGGUGUAAAA			11.5	8.1	
CGAUCCUUGCAGAAGGACUAAAACCAAAUACCAGUAGGAUAUGCAACAUGAGGAUCACCCAUGUGACGAAGGAUGCGGGAAAUA	8.82	8.69			
AGGCACCAGAGAGGAUAUUAGGACAGCGAACAUGAGGAUCACCCAUGUAUGUUUGUUAGGCGAGCUAAGAAGGCUCCACGGGUU	6.9	6.73			
UGGAGAUAGACGGCCGCCACUAACAUGAGGAUCACCCAUGUCGUCACGAAUGGAUGGCCCUAGAAUAGGACCGGGUCCGGAUUCA					apparent Kd [9]: 33.6 nM; apparent Kd [10]: 34.8 nM
AUUCGCCGAGGAUAUAAGUCGUUUGACAUGAGGAUCACCCAUGUUGUCAGUGGAAAUCGUUUAGAAGGCGGCCUCC	18.9	13.4			
AUCAAUAAUGUUAGGAUAUCUAGCUAUUUUAUGGUAGAGAAGGAACAUGAGGAUCACCCAUGUUGAGCUAUAUU	8.45	8.82			
AUACGAGCCAAGAAGGAGGGAGAUCCUGCAGUCCUAGGAUAUUGGCCACAAUCGGCGGACGACAUGAGGAUCACCCAUGUCCCG			41.8	16	
GUGUUAUAUCCGUAACAUGAGGAUCACCCAUGUGUGAGAUCGAAGGAUAUCUGUCUGAGCUCAAAAGAGAAGGUCGAUACAAUG	57.6	44.9			
UAGACUCAGUAGAAGGAUGAUAUUACGAUAUAACGUGACAUGAGGAUCACCCAUGUCUUCUGGUCAUAGGAUAUACGCGAAAUG			45.6	21.3	
GCUGAACAUGAGGAUCACCCAUGUCCGGAUACCAGCGGACCUCAUCGCCCUUGGCAGCCGAACCAACAGCUUGUGGUGUUCACUC					apparent Kd [3]: 35.4 nM; apparent Kd [4]: 49.9 nM
CCGAUGAUGAUAGGAUAUCUAGGAGUUAAGACGCCGUCUACAUGAGGAUCACCCAUGUUUCGAUUAGAGAAGGAUCGGGAUUCG			13.1	7.13	
UGCCUAUACCGAGGAUAUUACGUCAGAUGUGUGUAAGAAGGCGGGUUCCGAUCAACAUGAGGAUCACCCAUGUAUCUUUACGGC			24.5	8.72	
ACAACAAAACAGAAGGCCUUAAAUUACAUGAGGAUCACCCAUGUUACACUAUACAAACAGAACAAGGAGGAUAUGUAAGACUGA			19.9	8.65	
ACCAUGUAAGGAUAUCACAAGUUGAGUAGUUCGUUUGGGUGUGAGAAGGUACAUGAGGAUCACCCAUGUUCUGG	154	237			
GUGUCUUGGGAGGAUAUCCACUUCACGUCAUAUGGAGAAGGCCCGACAUGAGGAUCACCCAUGUGGUAACUGGC	25.7	28.7			
UGGUCAGAUGUAAGGAUAUUCGCUCUAAUUUCUCAGAAGAAGGUACAUGAGGAUCACCCAUGUAAUAAAGAAAA	9.38	19.6			
AACAUGAGGAUCACCCAUGUACACUCAAUUCGGUAUCGCUGCAAGGAUAUUCGCGUUGGAUACAUGAAGAAGGUGCCCGUACCG			92	12.5	
ACUCCCGCAGAAGGAUAUCCUGACUGAACGAUCGACAUGAGGAUCACCCAUGUGUCUCCGUCGAGGGAGAAGGUCUGCUGUGAC			18.7	7.98	
CUGAAGUAAGGAUAUAUAUACCAUAGACCAUUAAAGACAUUAUAGAAGGUACAUGAGGAUCACCCAUGUGGGAA	29.9	26.4			
GUCUAAGGCCAAGGAUAUUGCGUACUUGCGGAUGAUAGUAGAAAACAUGAGGAUCACCCAUGUCACAAGAAGGUGGUCCUGGGA	323	176			
AUAAAAUGCUUAGGAUAUGUAACAGCAUGCACAUGAGGAUCACCCAUGUUAUAUUUAGUGGAAUGACAGAAGGAAGUAGAGACU			18.6	13.5	
UCGACAUGAGGAUCACCCAUGUGCCUCGGAUGUCGUUAGAGUGAGGAUAUGUCACACCAAAACGUACAGAAGGCACUUAUUAGA	296	267			
UGAGGUAAGGAGAAGGUCCAACGAUGAAUUUAGGAAGGAUAUCCAACAUGAGGAUCACCCAUGUAAGGGUGCCCGAAGUCAGGA	133	178			
GAUUUUAGUGAAGGAUAUACAAACAACAUGAGGAUCACCCAUGUCUGGAAUGAUCGCAGGGCCCGGUAGAAGGUCAUCAGAAAG	31.1	24			
CUGUUACAUGAGGAUCACCCAUGUGAGCGGUUGCUAGGAUAUCGCCAUUGGUGGUUCGGACGAGAAGGAGCUAAAA			150	67.2	
